Calls of active or inactive are those of the source. The calls are words filed in the database; no cut-off is given here.
Columns and labels:
[1] = target: T1, 5-hydroxytryptamine receptor 1A (Rattus norvegicus, UniProt P19327); experiment: In vitro displacement of radioactively labeled ligand [3H]8-OH-DPAT from 5-hydroxytryptamine 1A receptor site in CHO cells; type: cell-based
T1 sequence (P19327 whole entry): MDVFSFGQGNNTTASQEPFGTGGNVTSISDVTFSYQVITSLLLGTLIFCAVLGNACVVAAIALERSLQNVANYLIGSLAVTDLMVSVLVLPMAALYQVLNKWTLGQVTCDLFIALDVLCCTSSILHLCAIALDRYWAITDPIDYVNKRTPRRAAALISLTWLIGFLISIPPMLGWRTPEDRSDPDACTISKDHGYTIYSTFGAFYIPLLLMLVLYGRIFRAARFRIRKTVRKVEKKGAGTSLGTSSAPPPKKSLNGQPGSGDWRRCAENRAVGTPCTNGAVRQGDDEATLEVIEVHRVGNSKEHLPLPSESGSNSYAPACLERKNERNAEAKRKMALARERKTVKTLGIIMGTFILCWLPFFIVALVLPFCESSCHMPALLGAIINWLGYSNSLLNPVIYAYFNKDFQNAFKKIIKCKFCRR

Rattus norvegicus [2] = species on record: Rattus norvegicus; experiment: (§1) In vitro metabolic stability of the test compound was evaluated after incubation in the presence of freshly isolated rat hepatocytes; type: ADME, Hepatocyte
Procedure, shortened: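 Rat hepatocytes were prepared by a modified collagenase perfusion method. Each compound was incubated at three concentrations in suspension at 5 million cells/mL. Initial rates were analysed by direct linear plot to give apparent Vmax and Km, and CLint = Vmax/Km. Rates were measured by HPLC and expressed relative to a reference compound incubated at the same time.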

D(2) dopamine receptor = D(2) dopamine receptor (Rattus norvegicus, UniProt P61169); experiment: Displacement of [3H]U-86170 from Dopamine receptor D2
Procedure, shortened: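 Competition binding at cloned D2 receptors expressed in CHO-K1 cells, using the agonist [3H]U86170 (62 Ci/mmol, 2 nM) against 11 dilutions of test compound. IC50 was fitted to a one-site model by nonlinear least squares. Ki was obtained with the Cheng–Prusoff equation.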

Rattus norvegicus [3] = experiment: In vivo effects on DA (dopamine) synthesis in corps striatum was reported after subcutaneous administration to reserpinized rats; inactive at a dose of 50; type: functional, organism-based
Procedure, shortened: (§2)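 Male Sprague–Dawley rats (200–300 g) given reserpine 5 mg/kg sc 18 h before; compounds sc in neck region, 5 mL/kg. DOPA accumulation in striatum or cortex measured by HPLC with electrochemical detection.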

Rattus norvegicus [4] = experiment: (§3) 5-HTP accumulation in limbic system was determined in vivo; type: functional
Procedure, shortened: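 Male Sprague–Dawley rats (200–300 g) pretreated with reserpine 5 mg/kg sc 18 h beforehand; test drug given sc in neck, 5 mL/kg, neutral pH. 5-HTP in limbic system measured by HPLC with electrochemical detection.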

Rattus norvegicus [5] = experiment: in vivo effects on DA (dopamine) synthesis in cortex was reported after subcutaneous administration to reserpinized rats; inactive at a dose of 50; type: functional, organism-based; procedure, shortened: as §2
Rattus norvegicus [6] = species on record: Rattus norvegicus; experiment: as §1; type: functional, Hepatocyte; parameters: reference not given here
Procedure, shortened: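 Rat hepatocytes were isolated by modified collagenase perfusion and incubated as suspensions (5 million cells/mL) with each compound at three concentrations. Parent loss was followed by HPLC. Initial rates gave apparent Vmax and Km by direct linear plot, with CLint = Vmax/Km. Stability is expressed relative to a reference compound incubated at the same time.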

Rattus norvegicus [7] = experiment: postsynaptic effects was assessed by the increase in the locomotor activity (reversal of reserpine induced hypokinesia) during a 30 min period after subcutaneous administration using photocell motility meters at dose of 12.5 (uM /kg); type: functional
Procedure, shortened: (§4)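 Male Sprague–Dawley rats got reserpine 5 mg/kg sc in the neck 18 h before testing. Compound was given sc in the neck (5 mL/kg), and rats were placed singly in photocell motility meters. Accumulated counts were recorded over 30 min, mean ± SEM, n = 4, with Student's t test against reserpinized controls. Testing ran 9 a.m.–1 p.m.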

Rattus norvegicus [8] = experiment: postsynaptic effects was assessed by the increase in the locomotor activity (reversal of reserpine induced hypokinesia) during a 30 min period after subcutaneous administration using photocell motility meters at the dose of 50(micro M/kg); type: ADME, organism-based; settings: in vivo, sc, 0.5 h
Procedure, shortened: (§5)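 Reserpine 5 mg/kg sc was given 18 h before testing to male Sprague–Dawley rats. Test drug was given sc in the neck, and rats were placed singly in photocell motility meters. Accumulated counts were recorded over 30 min (mean, n = 4), with gross behaviour observed throughout. Student's t test was applied.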

Rattus norvegicus [9] = experiment: postsynaptic effects was assessed by the increase in the locomotor activity (reversal of reserpine induced hypokinesia) during a 30 min period after subcutaneous administration using photocell motility meters at the dose of 12.5(mic roM/kg); type: ADME, organism-based; settings: in vivo, sc, 0.5 h; procedure, shortened: as §5
Rattus norvegicus [10] = experiment: as §3; type: functional; remark: listed apart in the source
Procedure, shortened: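 Male Sprague–Dawley rats (200–300 g), pretreated with reserpine 5 mg/kg sc 18 h before. Test drug given sc. 5-HTP measured in limbic brain tissue by HPLC with electrochemical detection. Dose–response curves were built from four to six dose levels (n = 4) for each substance and brain area. ED50 reported in μmol/kg sc.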

Rattus norvegicus [11] = experiment: in vivo effects on DA (dopamine) synthesis in cortex was reported after subcutaneous administration to reserpinized rats; inactive at a dose of 100; type: functional, organism-based
Rattus norvegicus [12] = experiment: In vivo effects on DA (dopamine) synthesis in corps striatum was reported after subcutaneous administration to reserpinized rats; inactive at a dose of 100; type: functional, organism-based
Rattus norvegicus [13] = experiment: In vivo effects on DA (dopamine) synthesis in corps striatum was reported after subcutaneous administration to reserpinized rats; inactive at a dose of 12.5; type: functional, organism-based; procedure, shortened: as §2
Rattus norvegicus [14] = experiment: in vivo effects on DA (dopamine) synthesis in cortex was reported after subcutaneous administration to reserpinized rats; inactive at a dose of 12.5; type: functional, organism-based; procedure, shortened: as §2
Rattus norvegicus [15] = experiment: uM/kg); type: ADME, organism-based; settings: in vivo; procedure, shortened: as §4

Chain of D(2) dopamine receptor (P61169 whole entry): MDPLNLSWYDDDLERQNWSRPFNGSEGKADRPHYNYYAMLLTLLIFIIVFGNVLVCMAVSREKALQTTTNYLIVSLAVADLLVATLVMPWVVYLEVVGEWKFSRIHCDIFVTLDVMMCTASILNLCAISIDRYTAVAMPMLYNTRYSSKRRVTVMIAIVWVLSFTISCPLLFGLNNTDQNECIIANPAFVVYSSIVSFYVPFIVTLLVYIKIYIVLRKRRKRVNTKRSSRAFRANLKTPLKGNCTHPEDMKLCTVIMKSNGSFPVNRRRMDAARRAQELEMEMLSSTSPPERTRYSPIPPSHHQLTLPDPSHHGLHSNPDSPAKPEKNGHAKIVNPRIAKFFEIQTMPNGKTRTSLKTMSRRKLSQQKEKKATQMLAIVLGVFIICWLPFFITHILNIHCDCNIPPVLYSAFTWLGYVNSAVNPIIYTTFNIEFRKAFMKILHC

| Structure (SMILES) | Ki [1] | Ki (D(2) dopamine receptor) | Metabolic stability (Rattus norvegicus [6]) | other results |
| --- | --- | --- | --- | --- |
| NC(=O)c1cccc2c1[C@@H]1CCN(CCCCl)[C@@H]1CC2 | 0.015 µM | > 1 µM | – | Metabolic stability (Rattus norvegicus [2]): 0.22 |
| CCCN1CC[C@H]2c3c(cccc3C(N)=O)CC[C@H]21 | 0.0019 µM | > 1.63 µM | 1 | ED50 (Rattus norvegicus [3]): inactive; ED50 (Rattus norvegicus [4]): 0.28 µmol/kg; ED50 (Rattus norvegicus [5]): inactive; Locomotor activity (Rattus norvegicus [7]): 249 |
| COCCN1CC[C@H]2c3c(cccc3C(N)=O)CC[C@H]21 | 0.129 µM | > 1 µM | 0.58 | – |
| Brc1cccc2c1[C@@H]1CCN(CC3CC3)[C@@H]1CC2 | 0.0047 µM | 0.119 µM | – | – |
| CN1CC[C@H]2c3c(cccc3C(N)=O)CC[C@H]21 | – | > 1 µM | 4.9 | ED50 (Rattus norvegicus [3]): inactive; ED50 (Rattus norvegicus [4]): 17.6 µmol/kg; ED50 (Rattus norvegicus [5]): inactive; Locomotor activity (Rattus norvegicus [8]): 23 |
| CC(C)=CCN1CC[C@H]2c3c(Br)cccc3CC[C@H]21 | 0.266 µM | 0.018 µM | – | Metabolic stability (Rattus norvegicus [2]): 0.21 |
| COCCN1CC[C@H]2c3c(Br)cccc3CC[C@H]21 | 0.097 µM | 0.252 µM | – | – |
| C=CCCN1CC[C@H]2c3c(Br)cccc3CC[C@H]21 | 0.034 µM | 0.055 µM | – | – |
| FCCCN1CC[C@H]2c3c(Br)cccc3CC[C@H]21 | 0.0047 µM | 0.047 µM | – | – |
| CCN1CC[C@H]2c3c(cccc3C(N)=O)CC[C@H]21 | 0.023 µM | > 1 µM | 1.5 | Locomotor activity (Rattus norvegicus [9]): 13; ED50 (Rattus norvegicus [10]): 2 µmol/kg; ED50 (Rattus norvegicus [11]): inactive; ED50 (Rattus norvegicus [12]): inactive |
| CCCCN1CC[C@H]2c3c(Br)cccc3CC[C@H]21 | 0.045 µM | 0.075 µM | – | – |
| CN1CC[C@H]2c3c(Br)cccc3CC[C@H]21 | 0.024 µM | 0.041 µM | – | – |
| NC(=O)c1cccc2c1[C@@H]1CCN(CC3CC3)[C@@H]1CC2 | 0.0083 µM | > 1 µM | 0.5 | ED50 (Rattus norvegicus [3]): inactive; ED50 (Rattus norvegicus [4]): 1 µmol/kg; ED50 (Rattus norvegicus [5]): inactive; Locomotor activity (Rattus norvegicus [8]): 32 |
| CC(C)CN1CC[C@H]2c3c(cccc3C(N)=O)CC[C@H]21 | 0.042 µM | > 1 µM | 0.23 | – |
| C=CCN1CC[C@H]2c3c(cccc3C(N)=O)CC[C@H]21 | 0.0015 µM | > 1 µM | 1 | ED50 (Rattus norvegicus [13]): inactive; ED50 (Rattus norvegicus [4]): 0.04 µmol/kg; ED50 (Rattus norvegicus [14]): inactive; Locomotor activity (Rattus norvegicus [15]): 215 |

— ChEMBL document CHEMBL1128248, “C-9 and N-substituted analogs of cis-(3aR)-(-)-2,3,3a,4,5,9b-hexahydro-3- propyl-1H-benz[e]indole-9-carboxamide: 5-HT1A receptor agonists with various degrees of metabolic stability” (J Med Chem, 1995)
